The text below walks through data of ChEMBL document CHEMBL4007414, “Design, Synthesis, Structure-Activity Relationship Studies, and Three-Dimensional Quantitative Structure-Activity Relationship (3D-QSAR) Modeling of a Series of O-Biphenyl Carbamates as Dual Modulators of Dopamine D3 Receptor and Fatty Acid Amide Hydrolase” (J Med Chem, 2017).

Broadly, the EC50 is the concentration giving half of the maximal effect. In general, bioavailability refers to dose-corrected exposure relative to a reference, in per cent. Low readings indicate poor availability, high ones good availability. The term inhibition denotes how much of the control response was suppressed. Broadly, the Vd is a proportionality between amount in the body and measured concentration, not a real space. A high value points to extensive tissue distribution. As a reminder, the Cmax is the maximum level reached in the sampled fluid or tissue. For orientation: Tmax means the time at which the peak concentration occurs. For orientation: clearance means a measure of how efficiently the substance is removed, as volume per time. Lower therefore signals a low capacity for elimination. Broadly, the AUC is the area under the concentration-time curve, a measure of exposure. In general, IC50 refers to the concentration needed to halve the response being measured. The low end stands for greater potency, the high end for weaker potency.

The target of data set [1] is T1, D(2) dopamine receptor (Homo sapiens, UniProt P14416). Briefly: Agonist activity at human dopamine D2 receptor-short expressed in CHO-K1 cells assessed as reduction in adenylyl cyclase activator NKH 477 induced cAMP accumulation preincubated for 10 mins followed by NKH 477 addition by HTRF assay. It is filed as functional, cell-based. Background: cAMP levels reflect the balance of adenylyl cyclase and phosphodiesterase activity.
T1 sequence (P14416 whole entry): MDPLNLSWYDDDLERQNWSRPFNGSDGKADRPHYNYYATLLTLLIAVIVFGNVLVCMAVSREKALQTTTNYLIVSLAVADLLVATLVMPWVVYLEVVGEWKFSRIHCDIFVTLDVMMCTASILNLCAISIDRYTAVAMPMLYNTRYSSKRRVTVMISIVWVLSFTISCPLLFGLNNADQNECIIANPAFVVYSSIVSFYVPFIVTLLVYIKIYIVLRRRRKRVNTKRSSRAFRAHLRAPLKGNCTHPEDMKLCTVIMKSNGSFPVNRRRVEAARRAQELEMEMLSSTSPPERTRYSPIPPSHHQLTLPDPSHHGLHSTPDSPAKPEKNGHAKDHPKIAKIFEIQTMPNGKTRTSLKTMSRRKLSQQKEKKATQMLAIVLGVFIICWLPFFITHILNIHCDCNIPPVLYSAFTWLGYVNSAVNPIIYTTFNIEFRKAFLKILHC

Data set [2] deals with T2, D(3) dopamine receptor (Homo sapiens, UniProt P35462). Briefly: Agonist activity at recombinant human dopamine D3 receptor expressed in CHO-K1 cells assessed as […] in cAMP accumulation after 30 mins by HTRF assay relative to dopamine. It is filed as functional, cell-based.
T2 sequence (P35462 whole entry): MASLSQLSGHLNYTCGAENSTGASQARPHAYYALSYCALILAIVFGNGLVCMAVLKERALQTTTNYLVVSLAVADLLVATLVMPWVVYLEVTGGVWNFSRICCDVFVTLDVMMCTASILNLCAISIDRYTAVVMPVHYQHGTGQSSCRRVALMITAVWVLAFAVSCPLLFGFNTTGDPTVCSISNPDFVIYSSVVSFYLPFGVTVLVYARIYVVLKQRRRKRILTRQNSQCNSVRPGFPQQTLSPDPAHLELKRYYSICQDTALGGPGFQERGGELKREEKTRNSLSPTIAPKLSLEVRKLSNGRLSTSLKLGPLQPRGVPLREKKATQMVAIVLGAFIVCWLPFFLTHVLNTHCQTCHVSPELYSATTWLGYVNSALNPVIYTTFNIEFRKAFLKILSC
For data set [3], the target named is T1, D(2) dopamine receptor. Nature of the data set: Agonist activity at human dopamine D2 receptor-short expressed in CHO-K1 cells assessed as reduction in adenylyl cyclase activator NKH 477 induced cAMP accumulation preincubated for 10 mins followed by NKH 477 addition by HTRF assay relative to dopamine. Type of data set: functional, cell-based.
The species named for data set [4] is Homo sapiens. Briefly: Ratio of EC50 for human dopamine D2 receptor-short expressed in CHO-K1 cells to EC50 for recombinant human dopamine D3 receptor expressed in CHO-K1 cells. It is filed as cell-based.
Data set [5] is described as follows: Oral bioavailability in Sprague-Dawley rat […] at 10 mg/kg by UPLC-MS analysis. Type of data set: ADME, organism-based.
The target in data set [6] is T3, Monoglyceride lipase (Homo sapiens) (UniProt Q99685).
T3 sequence (whole entry): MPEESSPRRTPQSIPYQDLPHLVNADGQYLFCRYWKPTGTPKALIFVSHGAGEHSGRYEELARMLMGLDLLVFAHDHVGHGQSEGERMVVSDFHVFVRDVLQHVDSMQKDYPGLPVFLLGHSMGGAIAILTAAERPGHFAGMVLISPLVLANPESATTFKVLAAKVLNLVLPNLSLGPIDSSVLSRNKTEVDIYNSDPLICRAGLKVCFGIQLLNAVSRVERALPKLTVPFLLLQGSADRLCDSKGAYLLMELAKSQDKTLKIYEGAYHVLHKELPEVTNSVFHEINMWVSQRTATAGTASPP
Nature of the data set: Irreversible inhibition of human MAGL after 1 hr by LC-MS/MS analysis.

The nature of data set [7]: Elimination half life in Sprague-Dawley rat plasma at 3 mg/kg, iv by UPLC-MS analysis. It is filed as ADME, organism-based. To be noted: read-out: beta t1/2. The procedure, abridged: (§1)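 Cannulated male Sprague-Dawley rats (175–200 g), three per dose, dosed IV at 3 mg/kg or PO at 10 mg/kg in PEG400/Tween 80/saline 10/10/80. Blood taken IV at 0–240 min and PO at 0–1440 min. Plasma extracted with cold acetonitrile plus internal standard and analysed by UPLC-MS/MS against a 1 nM–10 μM calibration. PK parameters derived from time/concentration profiles.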

Data set [8] deals with 5-hydroxytryptamine receptor 1B (Rattus norvegicus) (UniProt P28564). Nature of the data set: Displacement of [125I]CYP from 5HT-1B receptor in OFA rat cortical membranes at 10 to 100 nM after 90 mins by scintillation counting. Type of data set: cell membranes.
5-hydroxytryptamine receptor 1B (Rattus norvegicus), sequence (P28564 whole entry): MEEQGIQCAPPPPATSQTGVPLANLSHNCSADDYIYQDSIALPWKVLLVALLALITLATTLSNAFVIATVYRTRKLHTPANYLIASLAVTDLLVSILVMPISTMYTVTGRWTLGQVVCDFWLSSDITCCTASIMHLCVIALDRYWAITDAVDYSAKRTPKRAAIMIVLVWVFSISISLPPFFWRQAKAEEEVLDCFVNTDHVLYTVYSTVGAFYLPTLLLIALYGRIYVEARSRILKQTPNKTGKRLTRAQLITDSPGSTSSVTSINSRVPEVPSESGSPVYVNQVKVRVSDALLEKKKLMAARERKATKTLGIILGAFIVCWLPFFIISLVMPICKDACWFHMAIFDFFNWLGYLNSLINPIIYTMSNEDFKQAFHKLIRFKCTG
Data set [9] deals with Beta-2 adrenergic receptor (Homo sapiens) (UniProt P07550). Nature of the data set: Displacement of [3H](-)CGP12177 from beta2 adrenergic receptor (unknown origin) at 10 to 100 nM by scintillation counting.
Beta-2 adrenergic receptor (Homo sapiens), sequence (P07550 whole entry, looked up): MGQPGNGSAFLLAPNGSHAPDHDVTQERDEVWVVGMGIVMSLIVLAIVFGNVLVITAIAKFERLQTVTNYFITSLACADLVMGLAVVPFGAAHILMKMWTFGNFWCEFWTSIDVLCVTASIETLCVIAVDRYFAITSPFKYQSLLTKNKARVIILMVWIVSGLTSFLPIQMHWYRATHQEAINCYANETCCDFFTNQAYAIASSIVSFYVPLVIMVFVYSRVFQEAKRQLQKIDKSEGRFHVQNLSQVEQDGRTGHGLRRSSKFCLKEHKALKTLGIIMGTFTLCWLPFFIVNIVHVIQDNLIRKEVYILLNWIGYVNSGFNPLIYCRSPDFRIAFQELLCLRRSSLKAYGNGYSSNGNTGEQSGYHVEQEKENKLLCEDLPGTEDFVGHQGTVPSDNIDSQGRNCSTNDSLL
Data set [10] can be described thus: Volume of distribution in Sprague-Dawley rat plasma at 3 mg/kg, iv by UPLC-MS analysis. Type of data set: ADME, organism-based. In short, it runs like this: as §1
In data set [11] the target is T4, 5-hydroxytryptamine receptor 1A (Homo sapiens) (UniProt P08908).
T4 sequence (whole entry): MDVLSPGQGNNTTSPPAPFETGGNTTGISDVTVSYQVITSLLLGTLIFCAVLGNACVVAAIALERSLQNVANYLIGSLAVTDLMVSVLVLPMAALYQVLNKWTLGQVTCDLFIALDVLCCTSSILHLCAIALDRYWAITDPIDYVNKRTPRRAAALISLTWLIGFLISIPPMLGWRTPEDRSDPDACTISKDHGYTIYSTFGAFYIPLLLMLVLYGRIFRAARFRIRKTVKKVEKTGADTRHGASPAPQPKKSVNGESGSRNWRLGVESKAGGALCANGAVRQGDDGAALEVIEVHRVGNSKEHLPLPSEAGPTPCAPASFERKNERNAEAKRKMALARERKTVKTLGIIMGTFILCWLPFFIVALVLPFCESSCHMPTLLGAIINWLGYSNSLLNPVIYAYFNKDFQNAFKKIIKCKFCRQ
Nature of the data set: Displacement of [3H]8-OH-DPAT from human 5HT-1A receptor expressed in Sf9 insect cells at 100 nM after 60 mins by scintillation counting.

A short description of data set [12]: Cmax in Sprague-Dawley rat plasma at 10 mg/kg, po by UPLC-MS analysis. It is filed as ADME, organism-based. Set-up: dose 10 mg/kg, route oral. The procedure, abridged: as §1
In data set [13] the target is Beta-1 adrenergic receptor (Homo sapiens) (UniProt P08588). Briefly: Displacement of [3H](-)CGP12177 from human beta1 adrenergic receptor expressed in HEK293 cells at 10 to 100 nM after 45 mins by scintillation counting. Type of data set: cell-based. (In general: Loss of bound radioactivity is the signal in a displacement assay; it reports binding, not function.)
Beta-1 adrenergic receptor (Homo sapiens), sequence (P08588 whole entry, looked up): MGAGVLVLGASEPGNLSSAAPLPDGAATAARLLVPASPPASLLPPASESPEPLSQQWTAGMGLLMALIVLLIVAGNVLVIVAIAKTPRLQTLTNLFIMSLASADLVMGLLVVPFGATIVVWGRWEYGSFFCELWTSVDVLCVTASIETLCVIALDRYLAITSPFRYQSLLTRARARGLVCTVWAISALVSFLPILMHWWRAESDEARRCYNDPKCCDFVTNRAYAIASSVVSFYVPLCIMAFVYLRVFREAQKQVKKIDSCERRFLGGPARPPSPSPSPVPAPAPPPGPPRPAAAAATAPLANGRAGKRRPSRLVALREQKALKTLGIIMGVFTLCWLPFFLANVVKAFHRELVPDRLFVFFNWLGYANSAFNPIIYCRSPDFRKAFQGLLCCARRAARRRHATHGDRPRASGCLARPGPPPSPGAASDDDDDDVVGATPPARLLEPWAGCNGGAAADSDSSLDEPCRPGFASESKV
Data set [14] in a line: Tmax in Sprague-Dawley rat brain at 10 mg/kg, po by UPLC-MS analysis. It is filed as ADME, organism-based. The procedure, abridged:
(§2)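 Male Sprague-Dawley rats, three per time point, dosed orally at 10 mg/kg in PEG400/Tween 80/saline 10/10/80. Brains taken at 1 h and 4 h, homogenized in RIPA buffer and extracted with cold acetonitrile plus internal standard. Compound quantified by UPLC-MS/MS; protein measured by BCA.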

A short description of data set [15]: Clearance in Sprague-Dawley rat plasma at 3 mg/kg, iv by UPLC-MS analysis. Type of data set: ADME, organism-based. In short, it runs like this:
as §1

Data set [16] can be described thus: Cmax in Sprague-Dawley rat brain at 10 mg/kg, po by UPLC-MS analysis. It is filed as ADME, organism-based. The arrangement: dose 10 mg/kg, route oral. In short, it runs like this: as §2
Data set [17] can be described thus: Half life in rat liver microsomes at […] by UPLC-MS analysis. Type of data set: ADME, microsome.
A short description of data set [18]: Cmax in Sprague-Dawley rat plasma at 3 mg/kg, iv by UPLC-MS analysis. It is filed as ADME, organism-based. Set-up: dose 3 mg/kg, route intravenous. The procedure, abridged:
as §1

Data set [19] concerns Brain. Nature of the data set: Total drug uptake in Sprague-Dawley rat brain at 10 mg/kg, po by UPLC-MS analysis. It is filed as ADME, organism-based. To be noted: in vivo, read-out: Drug uptake. The procedure, abridged: as §2
Data set [20] in a line: AUC in Sprague-Dawley rat brain at 10 mg/kg, po by UPLC-MS analysis. It is filed as ADME, organism-based. In short, it runs like this:
as §2

The nature of data set [21]: Tmax in Sprague-Dawley rat plasma at 3 mg/kg, iv by UPLC-MS analysis. It is filed as ADME, organism-based. In short, it runs like this: as §1
Data set [22] in a line: Half life in rat plasma at 2 uM by UPLC-MS analysis. It is filed as ADME, cell-free. The procedure, abridged:
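Compound at 2 μM final in rat plasma with 5% DMSO, incubated at 37 °C. Samples taken at 0, 5, 15, 30, 60 and 120 min and quenched in cold acetonitrile with internal standard.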

In data set [23] the target is T5, Fatty-acid amide hydrolase 1 (Homo sapiens, UniProt O00519).
T5 sequence (O00519 whole entry): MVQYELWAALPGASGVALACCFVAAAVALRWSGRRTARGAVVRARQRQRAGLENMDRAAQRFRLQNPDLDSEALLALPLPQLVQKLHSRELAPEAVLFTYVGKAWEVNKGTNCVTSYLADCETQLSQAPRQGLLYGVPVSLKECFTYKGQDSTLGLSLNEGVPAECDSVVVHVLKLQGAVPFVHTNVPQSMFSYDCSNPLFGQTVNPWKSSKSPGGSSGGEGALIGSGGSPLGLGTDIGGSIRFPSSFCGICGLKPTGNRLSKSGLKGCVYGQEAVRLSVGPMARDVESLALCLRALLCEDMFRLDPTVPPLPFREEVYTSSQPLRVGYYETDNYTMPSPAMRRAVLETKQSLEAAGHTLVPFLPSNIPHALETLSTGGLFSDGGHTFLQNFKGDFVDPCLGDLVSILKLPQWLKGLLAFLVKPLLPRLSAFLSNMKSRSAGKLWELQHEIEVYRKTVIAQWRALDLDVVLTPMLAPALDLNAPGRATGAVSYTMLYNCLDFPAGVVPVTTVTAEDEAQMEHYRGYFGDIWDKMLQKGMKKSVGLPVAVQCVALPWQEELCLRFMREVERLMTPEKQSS
Nature of the data set: Inhibition of human FAAH1 expressed in HEK293 cell membrane-enriched lysate using AMC arachidonyl amide as substrate preincubated for 50 mins followed by substrate addition measured after 4 hrs by fluorescence analysis. In short, it runs like this:
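Membrane-enriched lysate (2,5 μg) from HEK293 cells stably expressing human FAAH-1, pre-incubated 50 min with compound or 2,5% DMSO vehicle in 50 mM Tris-HCl pH 7.4, 0.05% fatty acid-free BSA. Then 1 μM AMC arachidonyl amide added, 4 h at 37 °C.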

Data set [24] addresses T2, D(3) dopamine receptor. Briefly: Agonist activity at recombinant human dopamine D3 receptor expressed in CHO-K1 cells assessed as […] in cAMP accumulation after 30 mins by HTRF assay. It is filed as functional, cell-based.

The structures appear in SMILES notation. Calls of active or inactive are those of the source. No cut-off for these calls is given here. A value given as a limit tells only on which side of the number the result lay.

On to `NC(=O)c1cccc(-c2ccc(OC(=O)NCCCCN3CCN(c4ccccc4C(F)(F)F)CC3)cc2)c1`, for which the result in data set [1] was inactive.
As to `O=C(NCCCCN1CCN(c2cccc(Cl)c2Cl)CC1)Oc1ccc2c(c1)[nH]c1ccccc12`, the Efficacy in data set [2] was above 90%.
Turning to `NC(=O)c1cccc(-c2ccc(OC(=O)NCCCCN3CCN(c4ccccc4)CC3)cc2)c1`, in [2], the Efficacy came to 88%.
Regarding `COc1ccccc1N1CCN(CCCCNC(=O)Oc2ccc3c(c2)[nH]c2ccccc23)CC1`, the Efficacy is 44% in data set [3] and 66% in data set [2]. For the same compound, the EC50 in data set [1] was 57.9 nM. Also, the Ratio EC50 in data set [4] is 4.8.
In [5], `Cl.O=C(NCCCCN1CCN(c2cccc(Cl)c2Cl)CC1)Oc1ccc(-c2ccccc2)cc1` displayed a bioavailability of 21%. The inhibition entry in data set [6], in [8], in data set [9] and in [13] was “inactive” in each case. In addition, the half-life in data set [7] was found to be 2.42 h. Further, the volume of distribution (Vd) in data set [10] worked out at 23.7 L/kg. For the same compound, the inhibition in data set [11] was 60.4%. Also, the figures for the Cmax in data set [12], in [16] and in data set [18] were 54 ng/mL, 37 ng/mL and 500 ng/mL, respectively. For the same compound, the values for the Tmax in data set [14] and in data set [21] were 4 h and 5 min, respectively. This compound also came in with a clearance in data set [15] of 110 mL/min/kg. The compound further came in with a half-life at […] in [17] above 1 h. Moreover, the concentration in data set [19] was 391 nM. The compound further gave an exposure (AUC) in data set [20] of 1.41 ng·h/mL. Also, the half-life at 2 µM in data set [22] amounted to 1.62 h.
In [23], `O=C(NCCCCN1CCN(c2ccccc2C(F)(F)F)CC1)Oc1ccc(-c2ccccc2)cc1` displayed an IC50 of 20.7 nM. Moreover, the 50% effective concentration (EC50) in data set [24] was 1200 nM. The Efficacy in data set [2] is above 90%.
Turning to `O=C(NCCCN1CCN(c2cccc(Cl)c2Cl)CC1)Oc1ccc2c(c1)[nH]c1ccccc12`, the Efficacy in data set [2] is above 90%.
In data set [23], `COc1cc(OC(=O)NCCCCN2CCN(c3cccc(Cl)c3Cl)CC2)ccc1-c1ccccc1` had an IC50 of 4.3 nM. For the same compound, in [24], the EC50 was 1.66 nM. In addition, the Efficacy in data set [2] is 32%.
`NC(=O)c1cccc(-c2ccc(OC(=O)NCCCCN3CCN(c4cccc(Cl)c4Cl)CC3)cc2F)c1` registered an IC50 in [23] of 1 nM. The Efficacy in data set [3] turned out to be 40.4%; in data set [2] it was 74%. Besides, in [1], the EC50 amounted to 13.7 nM.
